Source: ChEMBL document CHEMBL1137577, “Inhibitors of the interaction of a thyroid hormone receptor and coactivators: preliminary structure-activity relationships” (J Med Chem, 2007)
Converted amounts (≈) assume the structure as drawn. “And” between values parts separate entries of the source, which are not always exact repeats. Equal entries are not always repeated.

Key:
[1] = biological target: T1, Thyroid hormone receptor alpha (Homo sapiens, UniProt P10827); experiment: Displacement of labeled SRC2-2 from human TRalpha by FP assay
T1 sequence (P10827 whole entry): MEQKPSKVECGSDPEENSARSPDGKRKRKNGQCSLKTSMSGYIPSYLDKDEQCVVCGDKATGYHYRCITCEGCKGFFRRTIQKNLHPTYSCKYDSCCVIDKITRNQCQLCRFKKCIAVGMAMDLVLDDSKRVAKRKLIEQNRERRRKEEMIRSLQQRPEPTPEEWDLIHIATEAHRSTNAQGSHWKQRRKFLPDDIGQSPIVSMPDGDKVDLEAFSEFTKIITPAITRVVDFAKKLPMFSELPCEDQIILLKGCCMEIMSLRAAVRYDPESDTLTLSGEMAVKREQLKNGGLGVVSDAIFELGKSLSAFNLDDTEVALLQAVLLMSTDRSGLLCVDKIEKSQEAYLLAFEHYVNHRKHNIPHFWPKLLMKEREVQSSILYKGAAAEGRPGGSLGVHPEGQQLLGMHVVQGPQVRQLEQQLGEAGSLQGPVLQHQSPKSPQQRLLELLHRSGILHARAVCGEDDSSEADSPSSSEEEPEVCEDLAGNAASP

[2] = biological target: T2, Thyroid hormone receptor beta (Homo sapiens, UniProt P10828); experiment: Displacement of labeled SRC2-2 from human TRbeta expressed in BL21 (DE3) cells FP assay; type: cell-based
T2 sequence (P10828 whole entry): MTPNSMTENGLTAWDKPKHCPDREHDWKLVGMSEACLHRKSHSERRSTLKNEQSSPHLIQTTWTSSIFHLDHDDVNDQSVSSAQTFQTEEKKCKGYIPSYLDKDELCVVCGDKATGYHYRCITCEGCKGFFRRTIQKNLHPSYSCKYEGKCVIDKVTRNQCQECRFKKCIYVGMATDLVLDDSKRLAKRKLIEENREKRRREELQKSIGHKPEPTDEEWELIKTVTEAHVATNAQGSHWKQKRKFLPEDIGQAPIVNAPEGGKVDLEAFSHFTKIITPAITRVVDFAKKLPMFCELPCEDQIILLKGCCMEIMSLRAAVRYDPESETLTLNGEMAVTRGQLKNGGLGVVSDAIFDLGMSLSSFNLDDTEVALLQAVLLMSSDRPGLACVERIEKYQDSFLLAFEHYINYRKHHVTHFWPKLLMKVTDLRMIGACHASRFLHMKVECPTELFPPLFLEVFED
How it was run: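 Competitive fluorescence polarization. Assay liquid was PBS containing 5% DMSO. For TRβ, hTRβ1 LBD (His6, T209-D461) was expressed in BL21 (DE3).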

ARO = experiment: Cytotoxicity against human ARO cells after 48 hrs by MTS assay; type: functional; details: read-out: LD50 (the source's name)
U2OS = experiment: Cytotoxicity against human U2OS cells after 48 hrs by MTS assay; type: functional; details: read-out: LD50 (the source's name)
physchem = details: PBS
[3] = Permeability across artificial membrane at pH 7.4 by PAMPA assay

Row | Structure (SMILES) | IC50 [1] | IC50 [2] [µM] | CC50 (ARO; Homo sapiens, ARO, 48 h) [µM] | CC50 (U2OS; Homo sapiens, U2OS, 48 h) [µM] | solubility (physchem) [µM] | Papp [3] [×10⁻⁶ cm/s] | permeability [3] | CC50 (ARO) | CC50 (U2OS) [µM]
1 | CCCCCCCc1ccc(C(=O)/C=C/c2ccccc2)cc1 | > 100 µM | > 100 | > 200 | 57 | 30 (≈ 9.19 µg/mL) |  |  |  | 
2 | CCCCCCc1ccc(NC(=O)/C=C/c2ccccc2)cc1 | > 100 µM | > 100 |  |  |  |  |  |  | 
3 | C=CC(=O)Oc1ccc(CCCCC)cc1 | > 100 µM | 55.8 | 21.2 | 36.5 |  |  |  |  | 
4 | C/C=C(\C)C(=O)c1ccc(CCCCCCC)cc1 | > 100 µM | > 100 | > 200 | > 200 | 36 (≈ 9.3 µg/mL) |  |  |  | 
5 | C=C(CC(=O)Nc1ccc(CCCCCC)cc1)C(=O)O | > 100 µM | > 100 | 183 | 124 | 286 (≈ 82.8 µg/mL) | 57 |  |  | 
6 | C=CC(=O)c1ccc(CCCC)cc1 | 71 µM | 66 | 9.9 | 25.6 |  |  |  |  | 
7 | CCCCCCc1ccc(C(=O)CC)cc1 | > 100 µM | > 100 |  |  |  |  |  |  | 
8 | C#CC(=O)Oc1ccc(CCCCCC)cc1 | 16.7 µM | 6.2 | 7.9 | 13.9 | 18 (≈ 4.15 µg/mL) | 21 |  |  | 
9 | CCCCCCc1ccc(C(=O)CCN(C(C)C)C(C)C)cc1 | 4.1 µM | 2 | 15.4 | 20.7 | 55 (≈ 17.5 µg/mL) |  |  |  | 
10 | CCCCCCc1ccc(C(=O)C2CO2)cc1 (configuration not stated) | 47.7 µM | 23.1 | > 200 | 58 | 204 (≈ 47.4 µg/mL) |  | 1117 10^-6 cm/s |  | 
11 | CCCCCCc1ccc(C(=O)/C=C\C(=O)O)cc1 | 19.2 µM | 17.7 | 5.5 | 57.4 | 252 (≈ 65.6 µg/mL) | 66 |  |  | 
12 | CCCCCCc1ccc(C(=O)CCN(C)C)cc1 | […] | 4.3 |  |  |  |  |  |  | 
13 | CCCCCCc1ccc(C(=O)CCN(CCCC)CCCC)cc1 | 6.9 µM | 4.2 | 5.4 | 25.5 | 152 (≈ 52.5 µg/mL) |  |  |  | 
14 | C=CC(=O)c1ccc(CCCCC)cc1 | 60.9 µM | 33.9 | 20 | 22.7 |  |  |  |  | 
15 | CCCCCCc1ccc(C(=O)CCNCCC)cc1 | 25.8 µM | 15.2 | 107 | 160 | 354 (≈ 97.5 µg/mL) | 254 |  |  | 
16 | C=CC(=O)Nc1ccc(CCCCCC)cc1 | 21.6 µM | 17.9 | 113 | 66.5 | 47 (≈ 10.9 µg/mL) | 833 |  |  | 
17 | C=CC(=O)Oc1ccc(CCC)cc1 | > 100 µM | 61 | 4.8 | 121 |  |  |  |  | 
18 | CCCCCCc1ccc(C(=O)CCN2CCOCC2)cc1 | 4.1 µM | 2.7 | 7.2 | 20.8 | 110 (≈ 33.4 µg/mL) |  | 1210 10^-6 cm/s |  | 
19 | CCCCCCc1ccc(C(=O)CF)cc1 | > 100 µM | > 100 | 2.4 | 69 | 95 (≈ 21.1 µg/mL) |  |  |  | 
20 | C=CC(=O)c1ccc(CCCCCC)cc1 | 28.1 µM and 45.2 µM |  |  | 10.1 | 36 (≈ 7.79 µg/mL) | 38 |  | 4.5 µM and 29.5 µM | 18.8
21 | CCCCCCc1ccc(C(=O)CCN(C)Cc2ccco2)cc1 | 22.6 µM | 12.1 |  |  |  |  |  |  | 
